The results in this text go back to ChEMBL document CHEMBL4513216, “Probing the Open Global Health Chemical Diversity Library for Multistage-Active Starting Points for Next-Generation Antimalarials” (ACS Infect Dis, 2020).

The nature of this data set: Toxicity liver stage against HepG2, at 10uM. Type of data set: cell-based. More on the design: test concentration 10 uM, cell line HepG2-A16-CD81EGFP. As to conditions: human, HepG2-A16-CD81EGFP cells; read-out: INHIBITION
The gist of the method:
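Uninfected HepG2-A16-CD81EGFP cells, 3 × 10^3 per well, 1536-well, plated on prespotted compound at 10 μM final, parasite-free screening media added to match infected plates; puromycin 10 μM positive, DMSO 0.5% negative; run in parallel with 48 h PbLuc assay at 37 °C, 5% CO2; viability by CellTiter-Glo luminescence, normalized to controls.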

Regarding `Cn1cccc1C(=O)N1CCn2nnc(COc3cccnc3)c2C1`, the cytotoxicity at 10 µM was -69.7%.
The result for `CCC1(CC)Cc2ccccc2-c2nc(NCCCO)[nH]c(=O)c21` reads 10.2%; that for `COCCN1CCC(CN(Cc2ccncc2)C2CCC2)CC1`, -2.33%.
As to `Cc1cc(CN(C)C(=O)CN2CC3(CCNCC3)OC2=O)no1`, the cytotoxicity at 10 µM was found to be 3.19%.
Then `COC(=O)c1ccc(CN(C)C(=O)c2cnsn2)cc1`, with 9.59%; and `CS(=O)(=O)NCC1CCCN(c2ccc(C#N)cn2)C1` (configuration not stated), with -11.1%; and `CCn1c(C2CCNCC2)nn(Cc2ccc(C(=O)NC)o2)c1=O`, with 6.8%.
`COCCN1CCC(CNC(=O)c2cc(C)cc(C)c2)C1` (configuration not stated): the cytotoxicity at 10 µM was -7.32%.
Then `CC(CNC(=O)Nc1cn[nH]c1)N1CCc2ccccc2C1` (configuration not stated), with -0.289%; and `CC(C)Oc1cc(N2C[C@H](C3CC3)[C@@H](N)C2)nc(N)n1`, with -4.75%; and `O=c1[nH]c(-c2ccc(F)c(F)c2)nc2c1CCNC2`, with 2.06%.
Then `O=C(NC1CC(=O)N(Cc2cccc(F)c2)C1)c1ccncc1` (configuration not stated), with -7.41%; and `CC(C)C(NC(=O)C1CCCC1)c1cc(O)nc(-c2cccnc2)n1` (configuration not stated), with 9.82%.
Then `O=C(CCc1ccc(Br)cc1F)NS(=O)(=O)c1ccc2c(c1)OCCO2`, with 2.48%; and `Cc1cccnc1NCCNC(=O)C1CCN(C(=O)N(C)C)CC1`, with 1.99%.
Consider `CC(C)c1nnc(NC(=O)CN2C(=O)c3ccccc3NC2C(C)C)s1` (configuration not stated), for which the cytotoxicity at 10 µM is -10.2%.
Then `CC(C)CS(=O)(=O)N1C[C@@H]2C[C@H](C(=O)NCc3ccccc3)[C@H](C1)O2`, with 8.24%; and `CN(C)CCN(C)S(=O)(=O)CC1CCOCC1`, with -5.38%.
In the case of `O=C(NCCC(O)c1ccco1)c1ccccc1Br` (configuration not stated), the cytotoxicity at 10 µM was found to be 0.957%.
Then `CCCc1nn(C2CCN(C3CC3)C2=O)c(=O)o1` (configuration not stated), with -13.7%; and `CSc1sc(NC(=O)Cc2c(C)nc(C)[nH]c2=O)nc1C`, with -1.29%; and `CCc1[nH]nc(NC(=O)c2ccc(Cl)cn2)c1C`, with -9.69%.
Then `O=C(Cc1ccn[nH]1)N1CCc2cc(Br)sc2C1`, with 4.42%; and `Cc1cnn(CC2CCCCN2C(=O)c2sccc2C#N)c1` (configuration not stated), with 0.185%; and `CCn1ncc(NC(=O)CCn2ncc3c(Cl)cccc32)c1C`, with 7.74%.
Then `CC(C)CN1CC(C(=O)NCCc2ccc(OC(F)F)cc2)CC1=O` (configuration not stated), with 5.04%; and `O=C1CCC2(CCN(Cc3nccs3)CC2)N1Cc1ccccc1`, with 1.54%; and `CCOC(C)c1noc(CN2CCN(c3ccncc3)CC2)n1` (configuration not stated), with -10.6%.
Take `CNC(=O)C1(c2cnccn2)CCCN1C(=O)c1ccccc1OC` (configuration not stated): the cytotoxicity at 10 µM amounted to 3.1%.
The result for `O=C(NCc1csc(Br)c1)Nc1cn[nH]c1` reads 2.1%; that for `Cn1cnc2cc(CCC(=O)Nc3n[nH]c(C4CC4)n3)ccc21`, 5.21%; that for `Cc1cnn(CC2CN(CC(=O)NCCc3cccs3)CCO2)c1` (configuration not stated), 1.88%.
Then `c1ccc(-c2nc3c(c(NCCn4ccnn4)n2)CCNCC3)nc1`, with -51.1%.
The result for `Cc1ccc(C(=O)N2CCCC2c2nnc3n2CCCCC3)s1` (configuration not stated) reads -0.208%.
Turning to `Cc1ncccc1CNC(CCO)C1CCCCC1` (configuration not stated), the cytotoxicity at 10 µM was -41.8%.
Then `Cc1noc(C2CCN(C(=O)c3ccc(N(C)C)nc3)CC2)n1`, with -5.95%.
The result for `CS(=O)(=O)N1CCCC(Cc2ccnc(Nc3ccccn3)c2)C1` (configuration not stated) reads 5.46%.
Then `Cc1n[nH]c(-c2ccc(NC(=O)C(C)N3CCN(C)CC3)cc2)n1` (configuration not stated), with 6.03%.
For `Fc1ccc(OC2CCN(Cc3nnc(-c4ccco4)o3)CC2)cc1`, the cytotoxicity at 10 µM is -2.56%.
The result for `Cc1noc(C)c1C(=O)N1CCC(c2[nH]ncc2S(C)(=O)=O)C1` (configuration not stated) reads -9.83%.
The result for `CN1CCOC(CNC(=O)CCCOc2cccc(F)c2)C1` (configuration not stated) reads -5.1%; that for `O=C(NC[C@]1(O)CCN(Cc2ccccc2F)C[C@H]1O)c1c[nH]cn1`, 4.41%; that for `CCc1cn[nH]c1C1CCN(C(=O)c2cc(C#N)c(=O)[nH]c2C)CC1`, 2.39%.
The result for `Cc1cc(CNCc2c(C)nn(C)c2N2CCOCC2)no1` reads -8.11%.
With `CC1CCCN(Cc2c(C3CCOCC3)[nH]c3ncccc23)C1` (configuration not stated), the cytotoxicity at 10 µM is -2.03%.
The result for `Cc1nc(C)c(C(=O)NCCNc2ncccc2C#N)s1` reads -1.5%; that for `Cc1ccc(C2c3c(n[nH]c3C)N=C3COC(=O)C32)cc1C` (configuration not stated), 74.9%.
Then `Cc1cc(C)c(CNC(=O)N(C)Cc2nnc3n2CCC3)c(=O)[nH]1`, with -10.5%.
The result for `Cc1n[nH]cc1CNCC(c1cccc(F)c1)N(C)C` (configuration not stated) reads -0.0972%; that for `CN(Cc1ncc(C(C)(C)C)o1)CC1CCCN1c1cccnn1` (configuration not stated), -5.52%.
As for `Cc1ccccc1CCCN1C(=O)CC2(CCSC2)C1=O` (configuration not stated), the cytotoxicity at 10 µM was -3.45%.
With `O=C(CN1C(=O)CCC1=O)N1CCC(CSCc2ccco2)CC1`, the cytotoxicity at 10 µM is -8%.
For `Cn1cc(C(=O)CC2CCCN2C(=O)c2cncc3ccccc23)cn1` (configuration not stated), the cytotoxicity at 10 µM came to 4.11%.
Then `CC(C)Cc1noc(CN2CCCC2c2noc(C3CC3)n2)n1` (configuration not stated), with -12.9%.
Then `CNCc1cn(C2CCN(CCC(C)c3ccccc3)CC2)nn1` (configuration not stated), with 3.44%.
The result for `Cc1nccn1C1(C(=O)O)CCN(Cc2ccc3occc3c2)CC1` reads -1.61%.
`CCc1ccc(C2CCCCCN2Cc2nc(CCOC)no2)o1` (configuration not stated): the cytotoxicity at 10 µM worked out at 1.15%.
The result for `Cc1cc2cccc(C(=O)N3CCOC4(CNCCOC4)C3)c2o1` (configuration not stated) reads -2.21%.
Consider `Cc1cnn(CC(C)Nc2nc(C)cc(N(C)C)n2)c1` (configuration not stated), for which the cytotoxicity at 10 µM stood at 7.07%.
Take `Cn1ncc(C(=O)N2CCN(CCS(C)(=O)=O)CC2)c1Cl`: the cytotoxicity at 10 µM amounted to 4.33%.
Then `O=C1NCCCCC1SCc1coc(-c2cccc(F)c2)n1` (configuration not stated), with 7%; and `CC(C)c1ccc(OCCC(=O)N(C)C)cc1`, with 3.81%.
The result for `Cc1cccc(CN2CC3C[C@]3(NC(=O)c3cccc(F)c3)C2)n1` (some centres not stated) reads -151%; that for `Cn1cnc2c1C(COCC1CCOCC1)CN(C(=O)c1ccoc1)C2` (configuration not stated), -7.8%.
The result for `CCCNC(=O)Cn1cc(OC)c(=O)cc1CSc1nc(C)cc(C)n1` reads 4.46%.
As to `Cc1nc(N)nc(N2CCOc3ccc(CO)cc3C2)c1C`, the cytotoxicity at 10 µM amounted to 4.23%.
The result for `O=C(c1ncccn1)N1C[C@H]2CCC[C@@]2(COCC2CCOCC2)C1` reads -1.11%; that for `CCN1CCN(c2ccc(NC(=O)CC(C)C)c(C)c2)CC1`, -8.87%.
Then `Cc1cnn(CC2CCCN2Cc2cn3ccsc3n2)c1` (configuration not stated), with -1.75%; and `COCCN(C)c1cnn(C)c(=O)c1Br`, with 1.09%; and `Clc1ccc(CN2CCc3c(ncn3C3CC3)C2)c2ncccc12`, with 14%.
Then `O=C(c1nc(=O)[nH][nH]1)N1CCCN(CC2CCCCC2)CC1`, with -12.9%.
